Data on twelve compounds can be found in ChEMBL document CHEMBL2331279, “Rational design and synthesis of 4-substituted 2-pyridin-2-ylamides with inhibitory effects on SH2 domain-containing inositol 5'-phosphatase 2 (SHIP2)” (Eur J Med Chem, 2013).

Calls of active or inactive are those of the source. The rule behind the calls is not given here.

Test [1] concerns the target T1, Phosphatidylinositol 3,4,5-trisphosphate 5-phosphatase 2 (Mus musculus) (UniProt Q6P549).
T1 sequence (whole entry): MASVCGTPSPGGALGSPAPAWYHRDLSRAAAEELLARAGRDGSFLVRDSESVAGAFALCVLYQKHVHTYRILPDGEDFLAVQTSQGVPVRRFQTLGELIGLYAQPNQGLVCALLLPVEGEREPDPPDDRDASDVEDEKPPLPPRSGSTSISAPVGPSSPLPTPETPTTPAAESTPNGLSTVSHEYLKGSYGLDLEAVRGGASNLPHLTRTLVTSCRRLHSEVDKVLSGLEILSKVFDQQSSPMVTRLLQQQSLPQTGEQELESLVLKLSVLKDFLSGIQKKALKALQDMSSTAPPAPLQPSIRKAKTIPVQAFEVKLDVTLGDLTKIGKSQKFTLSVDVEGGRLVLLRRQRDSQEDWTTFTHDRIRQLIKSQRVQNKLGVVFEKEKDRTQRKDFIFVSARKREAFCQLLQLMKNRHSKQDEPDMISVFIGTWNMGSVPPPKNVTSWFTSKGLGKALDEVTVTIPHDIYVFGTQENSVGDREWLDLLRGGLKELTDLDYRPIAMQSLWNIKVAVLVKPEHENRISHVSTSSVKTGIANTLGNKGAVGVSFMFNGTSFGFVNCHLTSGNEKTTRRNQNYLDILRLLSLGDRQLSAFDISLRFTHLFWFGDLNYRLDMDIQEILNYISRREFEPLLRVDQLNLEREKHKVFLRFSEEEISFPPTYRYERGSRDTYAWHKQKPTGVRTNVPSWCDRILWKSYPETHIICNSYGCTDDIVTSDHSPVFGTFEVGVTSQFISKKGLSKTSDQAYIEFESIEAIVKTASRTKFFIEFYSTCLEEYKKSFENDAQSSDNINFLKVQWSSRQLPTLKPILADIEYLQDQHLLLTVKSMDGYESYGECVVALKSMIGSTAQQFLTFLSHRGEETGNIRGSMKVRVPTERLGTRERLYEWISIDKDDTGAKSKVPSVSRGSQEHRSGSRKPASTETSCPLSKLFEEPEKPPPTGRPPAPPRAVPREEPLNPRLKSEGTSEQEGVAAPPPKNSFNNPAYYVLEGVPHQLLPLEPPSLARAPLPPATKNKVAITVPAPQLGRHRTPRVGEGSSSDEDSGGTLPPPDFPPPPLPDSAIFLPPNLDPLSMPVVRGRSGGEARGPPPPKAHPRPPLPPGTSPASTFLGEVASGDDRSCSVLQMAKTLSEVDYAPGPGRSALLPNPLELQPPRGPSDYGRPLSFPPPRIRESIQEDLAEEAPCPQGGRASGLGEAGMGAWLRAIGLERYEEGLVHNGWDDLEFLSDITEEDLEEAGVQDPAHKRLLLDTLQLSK
Description: Inhibition of SHIP2 in mouse 3T3L1 cells assessed as reduction of TNF-alpha induced decrease in insulin-stimulated Akt phosphorylation at Thr308 at 10 uM treated for 15 mins after TNF alpha challenge for 16 hrs and prior to insulin stimulation measured after 2 hrs by Western blot analysis. The test is classed as cell-based. The conditions noted are these: 3T3-L1. The procedure, abridged:
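3T3-L1 fibroblasts differentiated into adipocytes, then serum-starved 16 h with TNFα 20 ng/mL. Treated with compound 10 µM or 0.1% DMSO for 15 min, then stimulated with 17 nM insulin at 37 °C for 2 h. Cells lysed on ice at pH 7.5 and Thr308 phospho-Akt measured by western blot. Results given as fold change versus TNFα+insulin control. Mean ± SE.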
(In western blotting, separated proteins are transferred to a membrane and probed.)

The target of test [2] is T2, Phosphatidylinositol 3,4,5-trisphosphate 5-phosphatase 2 (Homo sapiens, UniProt O15357).
T2 sequence (O15357 whole entry): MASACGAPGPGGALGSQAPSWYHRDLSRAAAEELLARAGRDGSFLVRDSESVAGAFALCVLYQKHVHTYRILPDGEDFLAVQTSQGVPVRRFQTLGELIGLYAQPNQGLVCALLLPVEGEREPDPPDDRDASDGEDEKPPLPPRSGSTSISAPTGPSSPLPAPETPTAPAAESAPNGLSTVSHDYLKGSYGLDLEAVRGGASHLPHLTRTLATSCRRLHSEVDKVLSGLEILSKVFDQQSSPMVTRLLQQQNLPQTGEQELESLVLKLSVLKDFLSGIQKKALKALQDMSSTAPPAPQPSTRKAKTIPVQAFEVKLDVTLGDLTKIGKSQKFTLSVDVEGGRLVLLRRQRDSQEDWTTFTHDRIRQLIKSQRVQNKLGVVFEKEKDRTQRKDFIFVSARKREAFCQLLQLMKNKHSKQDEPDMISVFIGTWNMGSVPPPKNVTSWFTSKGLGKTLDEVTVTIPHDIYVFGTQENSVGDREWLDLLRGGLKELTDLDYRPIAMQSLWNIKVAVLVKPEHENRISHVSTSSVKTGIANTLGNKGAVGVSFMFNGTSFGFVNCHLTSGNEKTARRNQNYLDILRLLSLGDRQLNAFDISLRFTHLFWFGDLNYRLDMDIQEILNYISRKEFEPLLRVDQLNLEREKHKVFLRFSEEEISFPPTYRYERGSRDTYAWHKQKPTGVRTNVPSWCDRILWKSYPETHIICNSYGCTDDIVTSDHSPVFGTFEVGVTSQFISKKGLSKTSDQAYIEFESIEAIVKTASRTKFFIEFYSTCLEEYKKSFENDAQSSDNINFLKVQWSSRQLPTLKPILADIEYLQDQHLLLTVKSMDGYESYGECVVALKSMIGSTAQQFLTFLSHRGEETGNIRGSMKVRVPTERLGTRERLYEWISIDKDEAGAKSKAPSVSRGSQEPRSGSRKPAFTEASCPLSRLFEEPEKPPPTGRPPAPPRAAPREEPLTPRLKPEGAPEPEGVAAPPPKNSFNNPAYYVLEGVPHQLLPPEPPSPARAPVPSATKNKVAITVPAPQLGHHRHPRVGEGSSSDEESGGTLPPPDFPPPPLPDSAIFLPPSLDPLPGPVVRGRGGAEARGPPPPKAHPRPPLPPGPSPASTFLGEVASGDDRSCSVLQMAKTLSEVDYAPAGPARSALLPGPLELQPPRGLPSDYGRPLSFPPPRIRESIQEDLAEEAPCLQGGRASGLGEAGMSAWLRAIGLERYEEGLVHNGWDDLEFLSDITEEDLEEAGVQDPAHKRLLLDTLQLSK
The test can be described thus: Inhibition of SHIP2 (unknown origin).

Turning to `O=C(CCc1ccccc1)Nc1cc(COCc2ccc(F)cc2)ccn1`, in test [1], the inhibition entry was “Active”. Take `O=C(Cc1ccc(F)cc1)Nc1cc(OCc2ccc(F)cc2)ccn1`: in test [1], the inhibition entry was “Active”. For the compound `O=C(Cc1cc(F)cc(F)c1)Nc1cc(COCc2ccc(F)cc2)ccn1`, the inhibition result in test [1] was “Active”. Same read-out and setting: the value for `O=C(Cc1ccccc1)Nc1cc(COCc2ccc(Cl)cc2)ccn1` was “Active”; that for `O=C(Cc1ccccc1)Nc1cc(OCc2ccc(F)cc2)ccn1` was “Active”. With `O=C(CCc1ccccc1)Nc1cc(COCc2ccccc2)ccn1`, in test [1], the inhibition entry was “Active”. Still for that read-out and setting: then `O=C(Cc1c(F)cccc1F)Nc1cc(COCc2ccc(F)cc2)ccn1`, with “Active”. Regarding `O=C(Cc1c(F)cccc1F)Nc1cc(OCc2ccc(F)cc2)ccn1`, the inhibition result in test [1] was “Active”. For `O=C(CCc1ccccc1)Nc1cc(OCc2ccc(Cl)cc2)ccn1`, the inhibition result in test [1] was “Active”. Still for that read-out and setting: then `O=C(CCc1ccccc1)Nc1cc(COCc2ccc(Cl)cc2)ccn1`, with “Active”. As usually defined, the IC50 is the point on the concentration scale where inhibition reaches its midpoint. `CC(C)N(CCNc1ccc(-c2cc(-c3ccc(F)cc3)n(-c3ccc(Cl)c(Cl)c3)n2)cn1)C(C)C` had an IC50 in test [2] of 1.1 µM.

With `O=C(Cc1ccccc1C(F)(F)F)Nc1cc(OCc2ccc(Cl)cc2)ccn1`, the inhibition result in test [1] is “Active”.
